Results taken from ChEMBL document CHEMBL4513216, “Probing the Open Global Health Chemical Diversity Library for Multistage-Active Starting Points for Next-Generation Antimalarials” (ACS Infect Dis, 2020).

Assay: Toxicity liver stage against HepG2, at 10uM
Type: cell-based
Parameters: test concentration 10 uM, cell line HepG2-A16-CD81EGFP
Details: human, HepG2-A16-CD81EGFP cells; read-out: INHIBITION
Summary of the method: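 Uninfected HepG2-A16-CD81EGFP cells, 3 × 10^3 per well, 1536-well, plated on prespotted compound at 10 μM final, parasite-free screening media added to match infected plates; puromycin 10 μM positive, DMSO 0.5% negative; run in parallel with 48 h PbLuc assay at 37 °C, 5% CO2; viability by CellTiter-Glo luminescence, normalized to controls.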

Row | SMILES | cytotoxicity at 10 µM [%]
1 | CN1CC=C(c2noc(CCC(=O)N3CCCC3)n2)CC1 | 4.87
2 | Nc1nc2c(c3c1C(=O)NC3=O)CCC2 | -4.21
3 | CCOC(=O)c1nc(COc2c(C)occc2=O)no1 | 3.79
4 | Cn1c(C(=O)Nc2nc[nH]n2)cc2ccccc21 | 1.24
5 | COCC(C)(O)CNC(=O)Nc1cccc(OC)c1OC (stereo not given) | -2.75
6 | N#Cc1ccccc1NC(=O)C1CN(C(=O)c2ccc3c(c2)OCO3)C1 | -8.64
7 | O=C(N1CCOCC1)N1C[C@@H]2OCCN(C(=O)c3ccco3)[C@@H]2C1 | -135
8 | O=S1(=O)N=C(SCc2ccc(Cl)cc2)Nc2ccc(F)cc21 | 27.6
9 | CCCNC(=O)c1cc2c([nH]c1=O)CC(c1cccs1)CC2=O (stereo not given) | 50.9
10 | CCc1nc(NCc2ccccn2)c2c(n1)c(C)nn2C | 8.92
11 | Cc1ccc(NC(=O)N2CCN(Cc3ccccn3)CC2)cc1Cl | -7.21
12 | CCn1nc(C)c(CNC(=O)c2nnc3ccc(OC)cc3n2)c1C | 6.58
13 | Cc1nn(C)c2cnn(CCCNS(=O)(=O)Cc3ccccc3)c12 | 0.999
14 | COc1ccc([C@@H]2NC(=O)N[C@H]3OCCC[C@H]32)cc1 | 1.49
15 | Cc1cc2c(=O)n3c(nc2s1)CCN(C(=O)c1cnn(C)c1C)CC3 | 0.359
16 | CC(=O)NC(Cc1c[nH]c2cc(F)ccc12)C(=O)Nc1cnn(C)c1 (stereo not given) | 13.9
17 | CC(=O)Nc1cccc(CN2CCN(C3=NCC(C)(C)S3)CC2)c1 | 0.955
18 | CN(C(=O)C1CC(=O)N(CCc2ccccc2)C1)c1nccs1 (stereo not given) | 9.89
19 | Cc1noc(C)c1S(=O)(=O)N(CC(N)=O)CC(C)C | -6.46
20 | CCOCC(=O)NCC1(NC(C)c2ccccc2)CCOCC1 (stereo not given) | -8.01
21 | CSc1ccc(S(=O)(=O)NC2CNC(=O)C2)cc1 (stereo not given) | -2.46
22 | O=C(NCCSCc1cccs1)C1CCCN(C(=O)N2CCCC2)C1 (stereo not given) | -13.6
23 | CSc1ccc(NCC(=O)Nc2c(C)nn(C)c2C)cc1F | 10.7
24 | CCC(NCc1cc[nH]n1)c1nc(C(F)(F)F)cs1 (stereo not given) | 6.12
25 | CNC(=O)NC(=O)CCSc1ccccc1Cl | -5.13
26 | O=C(Nc1cccc(OCC(F)F)n1)c1ccncc1F | -3.33
27 | Cc1cc(C)n(C2CN(CC(=O)NCc3ccccn3)C2)n1 | -2.92

Row | SMILES | cytotoxicity at 10 µM [%]
28 | COC(=O)C(NC(=O)COC1CCCCC1)c1ccccc1 (stereo not given) | -21.4
29 | CC(C)C1CN(C(=O)c2ccc(N3CCCC3)nc2)CCS1 (stereo not given) | -4.81
30 | Cc1nc(COC[C@@]23CCC[C@@H]2CN(Cc2cnn(C)c2)C3)cs1 | -101
31 | Cc1cc(C(=O)N2CCn3cc(CN(C)C)nc3C2)no1 | -80.5
32 | CC1=N[C@@]2(CC[C@@H]3CN(S(=O)(=O)C4CC4)C[C@@H]32)C(=O)N1CC(C)C | -76.8
33 | O=C1CC(c2ccncc2)C2(CCN(C(=O)c3ccnnc3)CC2)N1 (stereo not given) | -80.4
34 | Cc1noc([C@@H]2CCO[C@@H]3CCN(Cc4nccs4)C[C@@H]32)n1 | -75.8
35 | COCC(=O)N1CC[C@@H](N2CCN(C)CC2)[C@@H]1Cc1ccccc1 | -66.1
36 | COCC1CN(C(=O)c2cccn2C)Cc2nccn2C1 (stereo not given) | 6.92
37 | Cc1cc(CN(C)C(=O)c2cc(COc3ccccc3)[nH]n2)n[nH]1 | 5.76
38 | CC(C)CN1CC(c2nc(-c3cccc(F)c3)c[nH]2)CC1=O (stereo not given) | 4.52
39 | COc1cc(NCCCSc2nnc(C)s2)ncn1 | 20.6
40 | Cc1ccc(NC2(C(=O)N3CCn4cncc4C3)CCCCC2)cc1C | 8.47
41 | CCc1ccc2nc(NCCCN(CCO)CCO)cc(C)c2c1 | -13.3
42 | CCN(C(C)=O)C1CCN(c2nccc(C3CCCC3)n2)C1 (stereo not given) | -5.35
43 | Cn1cccc1C(=O)N1CC[C@@]2(O)CCN(S(C)(=O)=O)C[C@H]2C1 | -10.7
44 | CC(C)c1nc(CNC(=O)c2ccc(C(C)N3CCCCC3)o2)cs1 (stereo not given) | -9.93
45 | OCC1(O)CCN(Cc2ccc(C3CCCCO3)o2)CC1 (stereo not given) | -5.95
46 | CN1CCN(Cc2noc(CC3CCc4ccccc43)n2)CC1 (stereo not given) | -20.1
47 | Cc1n[nH]c(C)c1CCc1ccc(S(C)(=O)=O)cc1 | 6.29
48 | CCNc1ncc(C(=O)N2CCOC(CCCc3ccccc3)C2)cn1 (stereo not given) | 79.2
49 | Cc1ccc(F)c(NC(=O)CCC(=O)N(C)Cc2cc(C3CC3)[nH]n2)c1 | 7.28
50 | CC(C)CN1C(=O)CC[C@H]2CN(Cc3ncc[nH]3)CC[C@H]21 | -3.25
51 | CN(C)C(C(=O)N1CCN(C(=O)c2ccc[nH]2)CC1)c1ccc(F)cc1 (stereo not given) | -5.19
52 | Cc1ccc2c(c1)cc(CN1CC[C@](C)(O)[C@H](C)C1)n2C | 0.379
53 | CCCN1CCCC1c1ccc(C(=O)N2CCOCC2)s1 (stereo not given) | -146
54 | NCC1CN(c2nc(-c3ccccc3)nc3c2CCNCC3)CCO1 (stereo not given) | -14.9

Row | SMILES | cytotoxicity at 10 µM [%]
55 | CCNC(=O)[C@@H]1C[C@@H](NC(=O)Cc2ccccn2)CN1CCCSC | -6.72
56 | CCc1nc(C2CCCN(C(=O)c3ccccc3Cl)C2)no1 (stereo not given) | -5.43
57 | CCn1ncc2c1CCCC2NCc1ccc(OC)cc1OC (stereo not given) | -2.06
58 | Cc1nccn1C1CCCN(C(=O)c2cc3c(F)cccc3[nH]2)C1 (stereo not given) | 5.32
59 | COCc1nc(CN(CC(N)=O)C(C)C)cs1 | -8.39
60 | O=C(CN1CCCC(Cn2cncn2)C1)NCCc1cccs1 (stereo not given) | -17.6
61 | CCc1nc(CN2CCN(CC(O)c3ccccc3)CC2)no1 (stereo not given) | -15.3
62 | Cc1cccc(C(=O)NCc2ccc(S(N)(=O)=O)cc2)n1 | -4.25
63 | c1ccc(OCc2ccncc2)c(CNC2CCc3ncnn3C2)c1 (stereo not given) | -2.35
64 | c1ccc(-c2nccc(CNCC3CCCN3c3cccnn3)n2)cc1 (stereo not given) | -1.17
65 | CCOc1ccnc(N2CCN(C(=O)c3cc(Cl)c[nH]3)CC2)n1 | -9.29
66 | CC(C)c1nnc2n1CCN(C(=O)c1ccnc(N(C)C)c1)C2 | 3.06
67 | Cc1ncccc1CNCC1CCN(CC(O)c2ccccc2)CC1 (stereo not given) | -6.76
68 | Cc1ccc(NC2CCN(C(=O)CN(C)C3CC3)CC2)nn1 | 4.64
69 | Cc1ccc(C#N)cc1NC(=O)NC1CCCN(c2ncccn2)C1 (stereo not given) | -10.2
70 | CN(CC1CN(Cc2cn3ccsc3n2)CCO1)c1cccnn1 (stereo not given) | 4.55
71 | Cc1ccc(=O)n(CC2(O)CCN(Cc3cc(C)c(O)c(C)c3)CC2)n1 | 1.7
72 | Cn1cc(CNC2CCc3c(ccc(=O)n3Cc3ccncc3)C2)cn1 (stereo not given) | -102
73 | CN(Cc1ccco1)[C@@H]1CN(C(=O)c2ccnnc2)[C@@H]2CCCO[C@H]12 | -7.93
74 | COCC1CC2(CCN(C(=O)c3cnc4ccccc4c3)CC2)CO1 (stereo not given) | -142
75 | COc1ccc(S(=O)(=O)N2CCN(C)c3ncccc3C2)cc1 | -110
76 | Cn1cc(C(=O)N2CC[C@@H]3[C@@H]2CCN3Cc2cccc(C#N)c2)cn1 | -71.3
77 | CCN(CC)c1ncnc2c1CCN(CC1CCOCC1)CC2 | -81.5
78 | Cc1ccc2c(c1)C(NC1CC1)CC21CCNCC1 (stereo not given) | -98
79 | CCN1C[C@H]2[C@@H](C1)N(S(=O)(=O)c1ccccc1)CC[C@H]2OC | -75.3
80 | Cc1ccc(-c2cc(C3=NC(=CN4CCN(C)CC4)NO3)[nH]n2)cc1 | -10.5
